Source: ChEMBL document CHEMBL4765336, “Discovery of coumarin derivatives as potent and selective cyclin-dependent kinase 9 (CDK9) inhibitors with high antitumour activity” (Eur J Med Chem, 2020)

How the values were obtained:
[1] = Toxicity in BALB/c nude mouse xenografted with human MV4-11 cells assessed as body weight loss at 40 mg/kg, iv administered once daily for 21 days and measured 2 or 3 times per week; assay type: organism-based; conditions: in vivo, 504 h, time 21 day
How it was run: (§1)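 Female BALB/c nude mice, six weeks old, with subcutaneous right-flank MV4-11 xenografts (5 million cells in PBS mixed 1:1 with Matrigel). Daily intravenous dosing started at tumour size 150–200 mm³, 6 mice per group, for 21 consecutive days. Vehicle was dimethylacetamide 20%/polyoxyethylated castor oil 40%/anhydrous ethanol 40%. Body weight was recorded two or three times weekly, and mortality was monitored throughout treatment.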

MV4-11 = assay: Antitumor activity against human MV4-11 cells xenografted in Balb/c nude mouse assessed as reduction in tumor volume at 40 mg/kg, iv administered once daily for 21 days (reference value: 1.00 g); assay type: functional; conditions: time 21 day
[2] = target: Cyclin-dependent kinase 7/ cyclin H (Homo sapiens, UniProt P50613); assay: Inhibition of CDK7/Cyclin H (unknown origin) preincubated for 20 mins followed by ATP addition and measured after 120 mins in presence of [33P-gamma] ATP by hotspot kinase assay; assay type: protein-complex assay
Cyclin-dependent kinase 7/ cyclin H, sequence (P51946 whole entry): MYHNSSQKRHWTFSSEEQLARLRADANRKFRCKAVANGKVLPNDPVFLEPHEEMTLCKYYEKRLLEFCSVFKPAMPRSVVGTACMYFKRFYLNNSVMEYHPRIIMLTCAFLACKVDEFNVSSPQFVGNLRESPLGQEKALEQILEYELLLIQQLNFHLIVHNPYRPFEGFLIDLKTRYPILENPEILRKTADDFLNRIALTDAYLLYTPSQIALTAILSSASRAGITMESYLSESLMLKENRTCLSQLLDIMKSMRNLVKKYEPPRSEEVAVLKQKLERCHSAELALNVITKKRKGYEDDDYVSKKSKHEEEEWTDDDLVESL
Cyclin-dependent kinase 7/ cyclin H, sequence (P50613 whole entry): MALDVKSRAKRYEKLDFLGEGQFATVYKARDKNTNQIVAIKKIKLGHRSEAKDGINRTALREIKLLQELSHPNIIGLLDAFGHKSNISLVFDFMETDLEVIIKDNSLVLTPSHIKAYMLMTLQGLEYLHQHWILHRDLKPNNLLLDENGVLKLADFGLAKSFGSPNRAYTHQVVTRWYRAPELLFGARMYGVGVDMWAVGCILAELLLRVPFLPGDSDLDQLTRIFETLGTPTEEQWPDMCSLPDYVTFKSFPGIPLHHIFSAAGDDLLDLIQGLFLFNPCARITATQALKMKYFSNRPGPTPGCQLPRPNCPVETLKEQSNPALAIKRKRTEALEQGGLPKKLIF
How it was run: (§2)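 Radiometric filter-binding assay: kinase and substrate in 20 mM Hepes pH 7.5, 10 mM MgCl2, 1 mM EGTA, 0.02% Brij35, 0.02 mg/mL BSA, 0.1 mM Na3VO4, 2 mM DTT, 1% DMSO. Compound (top 1/10/27 μM, 3-fold serial dilutions) preincubated 20 min at 25 °C. ATP plus [γ-33P]ATP added to 10 μM final, reacted 120 min at 25 °C. IC50 from curve fit, duplicate mean.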

[3] = target: Cyclin-dependent kinase 2/cyclin E1 (Homo sapiens, UniProt P24941); assay: Inhibition of CDK2/Cyclin E (unknown origin) preincubated for 20 mins followed by ATP addition and measured after 120 mins in presence of [33P-gamma] ATP by hotspot kinase assay; assay type: protein-complex assay; how it was run: as §2
[4] = target: Cyclin-dependent kinase 5/CDK5 activator 1 (Homo sapiens, UniProt Q00535); assay: Inhibition of CDK5/p25 (unknown origin) preincubated for 20 mins followed by ATP addition and measured after 120 mins in presence of [33P-gamma] ATP by hotspot kinase assay; assay type: protein-complex assay; how it was run: as §2
Cyclin-dependent kinase 5/CDK5 activator 1, sequence (Q00535 whole entry): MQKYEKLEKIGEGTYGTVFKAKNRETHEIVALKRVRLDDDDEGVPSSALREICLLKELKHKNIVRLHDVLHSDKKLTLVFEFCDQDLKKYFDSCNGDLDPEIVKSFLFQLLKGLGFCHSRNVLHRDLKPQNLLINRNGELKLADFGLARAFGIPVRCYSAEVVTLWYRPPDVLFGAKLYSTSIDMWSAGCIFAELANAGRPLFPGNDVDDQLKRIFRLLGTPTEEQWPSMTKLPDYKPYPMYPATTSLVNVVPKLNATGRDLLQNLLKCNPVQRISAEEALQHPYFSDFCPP
Cyclin-dependent kinase 5/CDK5 activator 1, sequence (Q15078 whole entry, further chain): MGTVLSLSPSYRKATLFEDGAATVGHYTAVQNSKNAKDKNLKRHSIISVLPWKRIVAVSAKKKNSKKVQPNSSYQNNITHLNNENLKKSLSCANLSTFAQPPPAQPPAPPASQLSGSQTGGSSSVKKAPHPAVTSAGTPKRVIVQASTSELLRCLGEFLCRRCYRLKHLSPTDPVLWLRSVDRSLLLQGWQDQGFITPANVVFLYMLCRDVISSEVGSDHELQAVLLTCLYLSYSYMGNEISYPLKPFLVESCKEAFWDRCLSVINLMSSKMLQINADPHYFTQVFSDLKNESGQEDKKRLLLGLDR

CDK6/cyclin D3 = CDK6/cyclin D3 (Homo sapiens, UniProt Q00534); assay: Inhibition of CDK6/Cyclin D3 (unknown origin) preincubated for 20 mins followed by ATP addition and measured after 120 mins in presence of [33P-gamma] ATP by hotspot kinase assay; assay type: protein-complex assay; how it was run: as §2
CDK6/cyclin D3, sequence (P30281 whole entry): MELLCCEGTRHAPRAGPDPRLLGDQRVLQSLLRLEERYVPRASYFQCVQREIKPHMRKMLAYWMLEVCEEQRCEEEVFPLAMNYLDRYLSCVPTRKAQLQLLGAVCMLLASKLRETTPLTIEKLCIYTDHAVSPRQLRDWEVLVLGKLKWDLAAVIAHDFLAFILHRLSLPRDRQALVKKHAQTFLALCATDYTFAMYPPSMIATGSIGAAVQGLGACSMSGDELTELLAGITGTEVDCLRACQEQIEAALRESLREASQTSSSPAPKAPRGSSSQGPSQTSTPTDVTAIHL
CDK6/cyclin D3, sequence (Q00534 whole entry): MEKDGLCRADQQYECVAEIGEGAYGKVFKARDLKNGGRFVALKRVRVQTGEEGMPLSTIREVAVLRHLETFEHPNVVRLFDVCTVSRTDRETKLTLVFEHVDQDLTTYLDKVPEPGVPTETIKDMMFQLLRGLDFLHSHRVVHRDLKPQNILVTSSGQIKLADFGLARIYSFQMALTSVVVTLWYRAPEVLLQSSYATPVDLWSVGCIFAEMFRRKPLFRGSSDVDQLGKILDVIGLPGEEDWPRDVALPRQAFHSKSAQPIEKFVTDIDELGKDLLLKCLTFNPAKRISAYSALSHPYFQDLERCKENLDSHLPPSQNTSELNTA

[5] = target: Cyclin-C/Cyclin-dependent kinase 19 (Homo sapiens, UniProt Q9BWU1); assay: Inhibition of CDK19/Cyclin C (unknown origin) preincubated for 20 mins followed by ATP addition and measured after 120 mins in presence of [33P-gamma] ATP by hotspot kinase assay; assay type: protein-complex assay; how it was run: as §2
Cyclin-C/Cyclin-dependent kinase 19, sequence (Q9BWU1 whole entry): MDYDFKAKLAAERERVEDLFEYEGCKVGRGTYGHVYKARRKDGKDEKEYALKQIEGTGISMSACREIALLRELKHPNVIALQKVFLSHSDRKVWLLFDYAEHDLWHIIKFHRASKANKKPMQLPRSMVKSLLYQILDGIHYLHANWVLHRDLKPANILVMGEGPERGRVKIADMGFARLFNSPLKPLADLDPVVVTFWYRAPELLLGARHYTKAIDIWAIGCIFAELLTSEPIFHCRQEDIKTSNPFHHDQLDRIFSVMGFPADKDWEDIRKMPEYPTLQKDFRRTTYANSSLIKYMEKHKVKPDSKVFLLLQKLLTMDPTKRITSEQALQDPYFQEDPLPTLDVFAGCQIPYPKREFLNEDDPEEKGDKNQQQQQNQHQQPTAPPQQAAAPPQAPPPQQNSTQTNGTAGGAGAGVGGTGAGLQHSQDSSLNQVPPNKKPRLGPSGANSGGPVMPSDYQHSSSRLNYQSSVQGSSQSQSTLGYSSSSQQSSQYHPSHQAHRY
Cyclin-C/Cyclin-dependent kinase 19, sequence (P24863 whole entry, further chain): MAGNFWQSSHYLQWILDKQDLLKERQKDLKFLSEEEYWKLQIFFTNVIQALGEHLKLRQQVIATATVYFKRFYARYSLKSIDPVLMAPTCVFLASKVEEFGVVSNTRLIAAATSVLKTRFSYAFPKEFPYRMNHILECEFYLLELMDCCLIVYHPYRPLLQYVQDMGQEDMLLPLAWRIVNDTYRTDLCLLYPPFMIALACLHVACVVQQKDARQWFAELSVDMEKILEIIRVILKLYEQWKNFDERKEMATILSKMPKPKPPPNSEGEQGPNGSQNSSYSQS

[6] = target: Glycogen synthase kinase-3 (Homo sapiens) (UniProt P49840+P49841); assay: Inhibition of GSK3alpha/beta (unknown origin) assessed as enzyme activity at 1 uM preincubated for 20 mins followed by ATP addition and measured after 120 mins in presence of [33P-gamma] ATP by hotspot kinase assay relative to control; assay type: protein assay; parameters: scale not given: the % may be the effect or the level left; conditions: time 140.0 min
Glycogen synthase kinase-3 (Homo sapiens), sequence (P49840 whole entry, looked up): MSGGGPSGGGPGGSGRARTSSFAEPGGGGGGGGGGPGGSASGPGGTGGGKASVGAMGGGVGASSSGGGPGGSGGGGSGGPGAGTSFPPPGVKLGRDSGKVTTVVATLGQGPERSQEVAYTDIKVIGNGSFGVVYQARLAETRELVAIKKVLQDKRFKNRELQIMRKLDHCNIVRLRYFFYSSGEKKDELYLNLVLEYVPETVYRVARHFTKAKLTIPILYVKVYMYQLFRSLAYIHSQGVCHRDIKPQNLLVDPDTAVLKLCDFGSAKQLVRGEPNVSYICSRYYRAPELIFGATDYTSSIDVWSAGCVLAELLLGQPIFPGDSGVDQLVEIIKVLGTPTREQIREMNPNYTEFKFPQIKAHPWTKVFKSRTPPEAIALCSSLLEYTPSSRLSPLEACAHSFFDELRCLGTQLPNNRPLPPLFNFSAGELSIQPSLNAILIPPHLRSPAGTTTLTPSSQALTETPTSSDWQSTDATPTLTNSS
Glycogen synthase kinase-3 (Homo sapiens), sequence (P49841 whole entry, looked up): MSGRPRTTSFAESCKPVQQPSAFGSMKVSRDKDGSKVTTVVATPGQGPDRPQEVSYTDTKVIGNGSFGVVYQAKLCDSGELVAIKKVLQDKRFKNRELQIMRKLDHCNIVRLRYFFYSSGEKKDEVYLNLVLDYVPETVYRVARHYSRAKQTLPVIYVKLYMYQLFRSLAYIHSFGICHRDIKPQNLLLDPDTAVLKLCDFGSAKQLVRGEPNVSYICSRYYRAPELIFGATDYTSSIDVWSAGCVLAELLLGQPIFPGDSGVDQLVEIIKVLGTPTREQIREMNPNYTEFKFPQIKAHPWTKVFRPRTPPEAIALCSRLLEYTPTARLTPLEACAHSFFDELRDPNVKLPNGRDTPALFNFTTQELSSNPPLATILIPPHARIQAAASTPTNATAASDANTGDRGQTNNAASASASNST
How it was run: (§3)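 Radiometric filter-binding kinase assay, buffer pH 7.5 with 10 mM MgCl2 and 1% DMSO. Compound tested at a single 1.0 μM, preincubated 20 min at 25 °C. Reaction started with ATP/[γ-33P]ATP at 10 μM final, run 120 min at 25 °C. Remaining % enzyme activity reported, n=2.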

[7] = target: Serine/threonine-protein kinase MAK (Homo sapiens) (UniProt P20794); assay: Inhibition of MAK (unknown origin) assessed as enzyme activity at 1 uM preincubated for 20 mins followed by ATP addition and measured after 120 mins in presence of [33P-gamma] ATP by hotspot kinase assay relative to control; parameters: scale not given: the % may be the effect or the level left; conditions: time 140.0 min; how it was run: as §3
Serine/threonine-protein kinase MAK (Homo sapiens), sequence (P20794 whole entry): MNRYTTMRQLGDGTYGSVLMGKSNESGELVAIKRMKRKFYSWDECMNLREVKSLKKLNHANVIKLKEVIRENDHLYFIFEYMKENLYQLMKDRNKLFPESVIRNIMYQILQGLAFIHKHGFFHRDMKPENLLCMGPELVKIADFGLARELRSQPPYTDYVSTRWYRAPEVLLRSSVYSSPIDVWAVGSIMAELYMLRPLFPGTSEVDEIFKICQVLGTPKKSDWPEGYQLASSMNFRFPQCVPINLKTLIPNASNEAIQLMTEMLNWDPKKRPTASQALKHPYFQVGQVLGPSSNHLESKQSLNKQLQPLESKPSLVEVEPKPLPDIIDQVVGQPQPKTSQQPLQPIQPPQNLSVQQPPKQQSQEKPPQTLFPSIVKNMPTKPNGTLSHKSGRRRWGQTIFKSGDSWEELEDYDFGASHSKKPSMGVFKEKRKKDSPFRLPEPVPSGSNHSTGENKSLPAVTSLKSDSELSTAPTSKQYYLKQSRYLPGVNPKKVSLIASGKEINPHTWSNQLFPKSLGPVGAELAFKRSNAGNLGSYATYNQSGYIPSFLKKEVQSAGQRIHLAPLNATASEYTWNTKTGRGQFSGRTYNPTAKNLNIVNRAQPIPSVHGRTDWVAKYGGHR

BXPC-3 = assay: Antiproliferative activity against human BxPC3 cells assessed as inhibition of cell growth incubated for 72 hrs by Celltiter-Glo luminescent assay; assay type: functional, cell-based; conditions: BXPC-3, 72 h
How it was run: (§4)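 Cells seeded in growth medium and held overnight at 37 °C; medium-only wells served as background. DMSO stocks were diluted in medium to 3× final and added; cells incubated 72 h at 37 °C, 5% CO2. Viability read by CellTiter-Glo luminescence after 60 min at room temperature. IC50 from curve fit, mean of duplicate.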

MIA PaCa-2 = assay: Antiproliferative activity against human MIA PaCa-2 cells assessed as inhibition of cell growth incubated for 72 hrs by Celltiter-Glo luminescent assay; assay type: functional, cell-based; conditions: MIA PaCa-2, 72 h; how it was run: as §4
HepG2 = assay: Antiproliferative activity against human HepG2 cells assessed as inhibition of cell growth incubated for 72 hrs by Celltiter-Glo luminescent assay; assay type: functional, cell-based; conditions: HepG2, 72 h; how it was run: as §4
HCT-116 = assay: Antiproliferative activity against human HCT-116 cells assessed as inhibition of cell growth incubated for 72 hrs by Celltiter-Glo luminescent assay; assay type: functional, cell-based; conditions: HCT-116, 72 h; how it was run: as §4
NCI-H460 = assay: Antiproliferative activity against human NCI-H460 cells assessed as inhibition of cell growth incubated for 72 hrs by Celltiter-Glo luminescent assay; assay type: functional, cell-based; conditions: NCI-H460, 72 h; how it was run: as §4
[8] = Metabolic stability in human liver microsomes assessed as intrinsic clearance at 1 uM incubated up to 60 mins in presence of NADPH by LC-MS/MS analysis; assay type: ADME, Microsome; conditions: read-out: CLH
How it was run: (§5)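 Liver microsomes (0.5 mg/mL) incubated at 37 °C with compound at 1.0 μM final, 3 mM MgCl2 and 1 mM NADPH in 100 mM PBS pH 7.4. Samples taken at 0, 5, 15, 30, 60 min; remaining parent measured by LC-MS/MS. k = −slope, T1/2 = 0.693/k, CLint = k/microsomal protein concentration. Midazolam served as control.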

[9] = Metabolic stability in dog liver microsomes assessed as intrinsic clearance at 1 uM incubated up to 60 mins in presence of NADPH by LC-MS/MS analysis; assay type: ADME, Canis lupus familiaris, Microsome; conditions: read-out: CLH; how it was run: as §5
[10] = Metabolic stability in rat liver microsomes assessed as half life at 1 uM incubated up to 60 mins in presence of NADPH by LC-MS/MS analysis; assay type: ADME, Microsome; how it was run: as §5
[11] = Initial plasma concentration in ICR mouse at 2 mg/kg, iv measured up to 24 hrs by LC-MS/MS analysis; assay type: ADME, organism-based
How it was run: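 Male ICR mice (25.1–28.8 g, n=9), fasted 12 h, given a single i.v. dose of 2.0 mg/kg at 0.4 mg/mL in DMSO/PEG200/saline (1:1:3). Blood sampled at 0, 0.083, 0.25, 0.5, 1, 2, 4, 8, 24 h. Plasma ACN-precipitated and quantified by LC-MS/MS. Parameters derived from composite mean plasma concentration-time data.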

[12] = Oral bioavailability in ICR mouse at 30 mg/kg measured up to 24 hrs by LC-MS/MS analysis; assay type: ADME, organism-based; conditions: in vivo
How it was run: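 ICR mice (9 per route) received 30 mg/kg p.o. or 2.0 mg/kg i.v. Plasma was sampled to 24 h and analysed by LC-MS/MS. F (%) = AUC0-∞(oral)/AUC0-∞(iv) × dose(iv)/dose(oral) × 100.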

[13] = Toxicity in BALB/c nude mouse xenografted with human MV4-11 cells assessed as mortality at 40 mg/kg, iv administered once daily for 21 days and measured 2 or 3 times per week; assay type: organism-based; conditions: in vivo, 504 h, time 21 day; how it was run: as §1

COc1cc(F)ccc1-c1nc(Nc2ccc3c(N4CCOCC4)c(C(C)=O)c(=O)oc3c2)ncc1F
Activity [1]: Non-Toxic | Activity (MV4-11): 0.18 g | IC50 [2]: 16.6 µM | IC50 [3]: 1.01 µM | IC50 [4]: 1.26 µM | IC50 (CDK6/cyclin D3): 0.336 µM | IC50 [5]: 15.5 µM | Activity [6]: < 10% | Activity [7]: < 10% | IC50 (BXPC-3): 0.08 µM | IC50 (MIA PaCa-2): 0.46 µM | IC50 (HepG2): 0.1 µM | IC50 (HCT-116): 0.28 µM | IC50 (NCI-H460): 0.64 µM | microsomal CLint at 1 µM [8]: 38.8 µL/min/mg | microsomal CLint at 1 µM [9]: 98.7 µL/min/mg | half-life at 1 µM [10]: 2.01 min | C0 at 24 h [11]: 3.06 µg/mL | bioavailability [12]: 14.3% | Activity [13]: Non-Toxic
